Reference: ChEMBL document CHEMBL3632558, “Synthesis, antimycobacterial and antibacterial activity of l-[(1R,2S)-2-fluorocyclopropyl]naphthyridone derivatives containing an oxime-functionalized pyrrolidine moiety” (2015)
≈ marks a conversion by molar mass, not a printed value.

Tested on: Mycobacterium tuberculosis
Test: Antimycobacterial activity against multidrug-resistant Mycobacterium tuberculosis 6133 by alamar blue assay
Type: functional
How it was run: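 Microplate Alamar Blue Assay; MIC is the lowest concentration giving ≥90% reduction in fluorescence relative to the mean of replicate bacterium-only controls. MDR strain 6133 is resistant to isoniazid and rifampicin.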

| SMILES | MIC90 [µg/mL] |
| --- | --- |
| NCC1CN(c2nc3c(cc2F)c(=O)c(C(=O)O)cn3[C@@H]2C[C@@H]2F)C/C1=N\OCc1ccc(F)cc1 (stereo partly specified) | 0.043 (≈ 0.0857 µM) |
| Cc1ccc(CO/N=C2\CN(c3nc4c(cc3F)c(=O)c(C(=O)O)cn4[C@@H]3C[C@@H]3F)CC2CN)cc1 (stereo partly specified) | 0.03 (≈ 0.0603 µM) |
| NCC1CN(c2nc3c(cc2F)c(=O)c(C(=O)O)cn3[C@@H]2C[C@@H]2F)C/C1=N\OCc1ccc2c(c1)OCO2 (stereo partly specified) | 0.054 (≈ 0.102 µM) |
| NCC1CN(c2nc3c(cc2F)c(=O)c(C(=O)O)cn3[C@@H]2C[C@@H]2F)C/C1=N\OCc1ccccc1 (stereo partly specified) | 0.125 (≈ 0.259 µM) |
| NNC(=O)c1ccncc1 [ISONIAZID] | 4 (≈ 29.2 µM) |
| CO[C@H]1/C=C/O[C@@]2(C)Oc3c(C)c(O)c4c(O)c(c(/C=N/N5CCN(C)CC5)c(O)c4c3C2=O)NC(=O)/C(C)=C\C=C\[C@H](C)[C@H](O)[C@@H](C)[C@@H](O)[C@@H](C)[C@H](OC(C)=O)[C@@H]1C [RIFAMPIN] | > 40 |
